Results published in PubChem BioAssay AID1744 (Vanderbilt High Throughput Screening Facility, 2009).

Target: Muscarinic acetylcholine receptor M1 (Rattus norvegicus) (UniProt P08482)
Assay: muscarinic receptor subtype activation panel – cell-based, agonist mode, selectivity assay for M1 allosteric modulator project, profiling panel (AID 1744)
Conditions: CHO-K1 rat M1, Fluo-4 calcium flux
Outline: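 assay system = CHO-K1 cells stably carrying rat M1 muscarinic receptor | times = Fluo-4 dye loading for 1 h at 37 °C | medium = pH 7.4 loading buffer | detection = Fluo-4 calcium fluorescence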

SMILES	EC50
CCOC(=O)N1CCC(NCCNC(=O)c2ccccc2)CC1	152 nM
CCOC(=O)N1CCC(NCCNC(=O)c2ccccc2C)CC1	198 nM
CCOC(=O)N1CCC(NCCNC(=O)c2ccccc2Cl)CC1	804 nM
CCOC(=O)N1CCC(NCCNC(=O)c2cccc(OC)c2)CC1	438 nM
CCOC(=O)N1CCC(NCCNC(=O)c2cccs2)CC1	1740 nM

Second part, the molecule after the results:

EC50	SMILES
154 nM	CCOC(=O)N1CCC(NCCNC(=O)c2ccc(F)cc2)CC1
211 nM	CCOC(=O)N1CCC(NCCNC(=O)c2ccc(F)c(F)c2)CC1
154 nM	CCOC(=O)N1CCC(NCCNC(=O)c2cccc(F)c2)CC1
